MT1-MMP act inh: blockers of MT1-MMP proenzyme processing, primary screen, HT1080 RFP-PRO-GFP cells, GFP/RFP fluorescence; AID 651647, 2012; GFP/RFP ratio change, % at 20 µM; GFP/RFP ratio fluorescence, overnight; percent of plate control window, DMSO zero; actives 0.061% (n = 360,000); Matrix metalloproteinase-14 (Homo sapiens), P50281;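 active = GFP/RFP ratio change of at least 30% with cell ATP level not reduced by more than half and red fluorescence within 50% of control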
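Material: RFP-PRO-GFP reporter HT1080 cells. Dosing: single-point 20 µM compound, 1% DMSO. Controls: DMSO and RFP-L50D-GFP cell wells. Timing: cells overnight before dosing, compound overnight, 37 °C, 5% CO2. Measure: GFP/RFP fluorescence ratio.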
NOD2 RIPK2 PPI: NOD2-RIPK2 binding disruptors in cells, primary screen, fluorescence, CHO cells, BLA complementation. Receptor-interacting serine/threonine-protein kinase 2 (Homo sapiens), O43353. CCF4 ratio. inhibition, % at 4.98 µM. actives 0.38% (n = 360,000). AID 624267, 2012; in the data active = inhibition above about 21%
SKN-1 inh: suppressors of acrylamide-induced Pgst-4::GFP reporter in worms, primary screen, SKN-1 inhibitor project, whole organism, uHTS, GFP/RFP fluorescence ratio, strain VP596 | C. elegans VP596 Pgst-4::GFP/RFP ratio, 24 h | inhibition, % at 21.8 µM | actives 0.49% (n = 360,000) | AID 624304, 2012;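 active = interference check ratio from 0.5 to 1.5 plus GFP to RFP signal ratio inhibition reaching or exceeding a fixed threshold, cut at about 30% in these data, passing the limit was not always enough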
TLR4 MyD88 comp: inhibitors of TLR4-MyD88 association in cells, primary screen, cell-based, HeLa CL3-4, BLA complementation, FRET ratio; HeLa CL3-4 TLR4/MyD88 BLA complementation; actives 0.18% (n = 200,000); Toll-like receptor 4 (Homo sapiens) + Myeloid differentiation primary response protein …; inhibition, % at 8.4 µM; AID 861, 2007; in the data active = inhibition above about 25%
Target sequence (O00206 whole entry, looked up): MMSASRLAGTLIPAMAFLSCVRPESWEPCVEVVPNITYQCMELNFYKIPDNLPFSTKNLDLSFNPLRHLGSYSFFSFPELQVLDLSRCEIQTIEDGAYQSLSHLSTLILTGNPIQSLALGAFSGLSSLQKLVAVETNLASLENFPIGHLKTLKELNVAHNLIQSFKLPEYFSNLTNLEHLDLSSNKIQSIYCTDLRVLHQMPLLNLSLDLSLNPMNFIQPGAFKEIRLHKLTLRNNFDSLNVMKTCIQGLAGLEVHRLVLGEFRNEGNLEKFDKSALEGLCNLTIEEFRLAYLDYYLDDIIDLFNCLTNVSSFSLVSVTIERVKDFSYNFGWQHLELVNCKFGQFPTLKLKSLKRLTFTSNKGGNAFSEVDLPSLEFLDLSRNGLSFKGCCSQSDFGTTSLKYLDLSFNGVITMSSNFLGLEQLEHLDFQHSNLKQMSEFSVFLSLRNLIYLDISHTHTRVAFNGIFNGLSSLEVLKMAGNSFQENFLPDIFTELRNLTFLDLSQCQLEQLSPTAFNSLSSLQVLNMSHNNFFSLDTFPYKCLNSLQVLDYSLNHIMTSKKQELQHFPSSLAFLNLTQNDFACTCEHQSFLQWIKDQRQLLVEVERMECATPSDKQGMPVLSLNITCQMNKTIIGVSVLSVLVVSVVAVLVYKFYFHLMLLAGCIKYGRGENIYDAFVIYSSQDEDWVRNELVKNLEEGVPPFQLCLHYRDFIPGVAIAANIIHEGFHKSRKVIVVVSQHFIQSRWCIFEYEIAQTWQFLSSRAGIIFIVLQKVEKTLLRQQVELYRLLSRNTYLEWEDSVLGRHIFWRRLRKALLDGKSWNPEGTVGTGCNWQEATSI
Target sequence (Q99836 whole entry, looked up): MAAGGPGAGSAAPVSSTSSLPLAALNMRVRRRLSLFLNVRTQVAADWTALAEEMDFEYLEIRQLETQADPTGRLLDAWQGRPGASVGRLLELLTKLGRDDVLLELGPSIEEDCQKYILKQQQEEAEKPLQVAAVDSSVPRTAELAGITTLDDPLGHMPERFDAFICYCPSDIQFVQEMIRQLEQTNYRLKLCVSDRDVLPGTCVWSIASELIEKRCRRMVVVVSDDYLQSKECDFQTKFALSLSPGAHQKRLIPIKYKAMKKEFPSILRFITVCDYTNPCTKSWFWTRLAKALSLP
TLR9-MyD88 block: inhibitors of TLR9-MyD88 association in cells, primary screen, cell-based, CHO, BLA complementation, fluorescence. Toll-like receptor 9 (Homo sapiens) + Myeloid differentiation primary response protein …. CCF4 FRET ratio. inhibition, % at 4.98 µM. actives 0.21% (n = 340,000). AID 504734, 2011;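 active = inhibition above the mean over all tested compounds plus 3 SD, cut at about 21% in these data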
Numbers stand for hits; – = inactive; · = no result given. The list is not random: actives were taken first. Their share in the collection is about 0.99%.

SMILES | MT1-MMP act inh | NOD2 RIPK2 PPI | SKN-1 inh | TLR4 MyD88 comp | TLR9-MyD88 block
CC1CCCCN1S(=O)(=O)c1ccc(C(=O)Nc2sccc2C(N)=O)cc1 (stereo not drawn) | – | – | 40 | – | –
COc1ccc(Nc2nnc(SCC(=O)N3CCCC3)s2)cc1 | – | – | – | – | –
CNC[C@@H](Cc1ccccc1)NC[C@@H](CC1CCCCC1)NCCCc1ccccc1 | – | – | – | · | –
CN(C(=O)c1cccc(NC(=O)Cc2cccc(NC(=O)C3CCCN(C(=O)C4CCCCC4)C3)c2)c1)C1CCC1 (stereo not drawn) | – | – | – | · | –
O=[N+]([O-])c1ccccc1/C=N/Nc1nnc(-c2ccccc2)c(-c2ccccc2)n1 | – | – | – | – | –
CCN(CC)CCOC(=O)c1ccc(NC(=O)CCCN2C(=O)/C(=C\c3cccs3)SC2=S)cc1 | – | – | 39 | · | –
Fc1ccc(/C=C/c2nnc(-c3cccs3)o2)cc1 | – | – | 54 | – | –
CCOc1ccccc1NC(=O)COC(=O)C(CC(C)C)N1C(=O)C2CC=CCC2C1=O (stereo not drawn) | – | – | – | – | –
Cc1cc(C)c(NC(=O)CNC(=O)COC(=O)C2CCN(c3ccc(C(F)(F)F)cn3)CC2)c(C)c1 | – | – | – | · | –
Fc1cccc(-c2cncc(N3CCN(CCN4CCCC4)CC3)n2)c1 | – | – | – | · | ·
CCOC(=O)c1c(C)[nH]c(C(=O)OCC(=O)N2CCN(S(=O)(=O)c3ccccc3)CC2)c1C | – | – | 42 | – | –
COc1ccc(-c2nc(-c3ccc(Br)o3)no2)cc1OC | – | – | – | – | –
CCc1ccc(NC(=O)c2cc(-c3ccco3)on2)cc1 | – | – | 45 | – | –
CC(C)C[C@H]1CN([C@@H](Cc2ccccc2)CN2CCC[C@H]2CN2C(=O)C(=O)NC[C@@H]2Cc2ccc(O)cc2)C(=O)C(=O)N1CC1CCCCCC1 | – | – | – | · | ·
Cc1ccc(S(=O)(=O)N2C(=O)C(c3ccccc3)SC2=Nc2ccccc2)cc1 (stereo not drawn) | – | – | – | – | –
NC(=O)c1ccccc1N/C=C/C(=O)c1cccs1 | – | – | – | – | –
Cc1nn(C(=O)c2cccc([N+](=O)[O-])c2)c(C)c1Cl | – | – | – | · | –
CCN(c1ccccc1)S(=O)(=O)c1cccc(C(=O)Nc2ccc(C)cn2)c1 | – | – | 48 | · | –
C=CCn1c(SCC(=O)c2c(N)n(C)c(=O)n(C)c2=O)nnc1-c1ccoc1C | – | – | 35 | · | –
COC(=O)c1cn(NC(=O)C2COc3ccccc3O2)c(=O)c2ccccc12 (stereo not drawn) | · | – | 36 | – | –
Cc1cc2cc(CNC(=O)CCC(=O)O)ccc2n1C | – | – | 38 | – | –
CN(C)c1ccc(C(=O)/C=C/c2ccccc2)cc1 | – | – | 43 | – | –
COc1ccc2c(c1)C(=O)C(=O)N2CC1COc2ccccc2O1 (stereo not drawn) | – | – | – | · | –
CCOC(=O)C(CC)(CC)C(=O)/C=C/c1cccc(Br)c1 | – | – | – | – | –
COCCc1ccc(OC2(C)CCN(Cc3cccc(OCOC)c3)C2)cc1 (stereo not drawn) | – | – | – | · | ·
SMILES | MT1-MMP act inh | NOD2 RIPK2 PPI | SKN-1 inh | TLR4 MyD88 comp | TLR9-MyD88 block
CC(/C=N/n1c(-c2ccc(Cl)cc2)n[nH]c1=S)=C\c1ccco1 | – | – | – | – | –
O=C(CSc1nc2ccccc2o1)c1ccc2c(c1)OCCO2 | – | – | 37 | – | –
O=C(COc1ccccc1)Nc1ccc(-c2nnc(-c3ccco3)o2)cc1 | – | – | – | – | –
O=C(O)c1cc2ccccc2c(N=Nc2cccnc2)c1O | – | – | 39 | · | –
CCCCCCC(=O)Nc1ccc(Br)cn1 | – | – | – | · | –
Cn1c(=O)c2c(-c3ccccc3)n(-c3cccc(O)c3)cc2n(C)c1=O | – | – | – | · | ·
Clc1ccc(-c2nc(-c3cnccn3)no2)cc1 | – | – | 46 | · | ·
CC(=O)OCn1ncc(N2CCOCC2)c(Br)c1=O | – | – | – | · | –
CC1=C(C(=O)N(C(C)C)C(C)C)CC(CC(=O)NCCN2CCOCC2)C(=O)N1Cc1ccc(F)cc1 (stereo not drawn) | – | – | – | · | ·
O=C(C(=Cc1ccc(F)cc1)c1ccccc1)c1ccc(O)cc1 | – | – | – | · | –
O=[N+]([O-])c1cc(CN2CCCC2)ccc1Sc1ccc(Cl)cc1 | – | – | 51.9 | – | –
Brc1ccc(OCc2cn3ccccc3n2)cc1 | – | – | 48 | – | –
Nc1c(S(=O)(=O)O)cc(NC(=O)c2ccccc2)c2c1C(=O)c1ccccc1C2=O | 57 | – | – | · | –
COc1ccccc1NC(=O)CC1S/C(=N/N=C(\C)C2CCCCC2)NC1=O (stereo not drawn) | – | – | – | · | –
Fc1ccc(CSc2nnc(-c3ccco3)o2)cc1 | – | – | 71 | · | –
O=C(Nc1ccc(-c2nc3ncccc3o2)cc1)c1ccco1 | – | – | – | – | –
c1ccc(-c2nc(CSc3nnc(-c4cccs4)o3)cs2)cc1 | – | – | 29 | – | –
CN(C)c1ccc(/C=N/NC(=O)CN(c2ccccc2Cl)S(C)(=O)=O)cc1Br | – | – | 36 | – | –
CC1(C(=O)NS(=O)(=O)c2ccccc2Cl)CCN1C(=O)C1(c2ccccc2)CC1 (stereo not drawn) | – | – | – | · | ·
Clc1ccc2nc(-c3ccc(Br)s3)cn2c1 | – | – | 70 | – | –
CCCCCNC(=O)C(c1cc2ccccc2o1)n1c(=O)c(-c2ccccc2)nc2ccccc21 (stereo not drawn) | – | – | – | · | ·
O=[N+]([O-])c1cccc2ccc(/C=C/c3ccc(F)cc3)nc12 | – | – | 36 | – | –
CC(c1ccccc1)N1C(=O)c2cccnc2C1=O (stereo not drawn) | – | – | 38.6 | · | –
O=C1c2cccnc2C(=O)N1Cc1ccccc1 | – | – | – | – | –
Cc1ccc(-n2c(O)c(/C=N/NC(=O)C3COc4ccccc4O3)c3ccccc3c2=O)cc1 (stereo not drawn) | – | – | – | – | –
SMILES | MT1-MMP act inh | NOD2 RIPK2 PPI | SKN-1 inh | TLR4 MyD88 comp | TLR9-MyD88 block
Cc1cc(C)c2ccc3c(C)c(C)nc3c2[nH]1 | – | – | 53 | – | –
O=S(=O)(NC1CCCCC1N1CCN(c2ccc(F)cc2)CC1)c1ccccc1 (stereo not drawn) | – | – | – | · | –
CCCCOc1ccc(C(=O)OC2CC(C)N(C)CC2C)cc1 (stereo not drawn) | – | – | 41.9 | – | –
Cc1ccc2c(c1)c(C)c(C)n2CC(O)CN1CCOCC1 (stereo not drawn) | – | – | 39 | – | –
Cc1ccc(CN2C(=O)c3ccccc3C2c2nnnn2-c2c(C)cccc2C)cc1 (stereo not drawn) | – | – | – | · | ·
c1ccc(-c2noc(CSc3nc4ccccc4o3)n2)cc1 | – | – | 43.8 | – | –
CN(CC(=O)Nc1ccc(N2CCOCC2)cc1)C(=O)CCc1cc(C(C)(C)C)c(O)c(C(C)(C)C)c1 | – | – | – | · | –
COc1ccc(C2CC(c3ccccc3)=NN2S(=O)(=O)c2ccccc2)c(OC)c1 (stereo not drawn) | – | – | – | – | –

Screening data as filed in PubChem BioAssay.
